Assay results from ChEMBL document CHEMBL1811814, “Synthesis and evaluation of indole, pyrazole, chromone and pyrimidine based conjugates for tumor growth inhibitory activities--development of highly efficacious cytotoxic agents” (Eur J Med Chem, 2010).

What was measured:
Assay type in all cases: functional
Design in all cases: scale not given: the % may be the effect or the level left
[1] = system: SF-268; experiment: Growth inhibition of human SF268 cells assessed tumor cell growth at 10^-5 M
How it was run: (§1)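 NCI 60-human-tumor-cell-line panel screen. Each compound was tested at a single concentration of 10^-5 M, and percent growth of tumor cells was recorded for each cell line. Growth inhibition was expressed from these percent-growth values.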

[2] = system: MDA-MB-468; experiment: Growth inhibition of human MDA-MB-468 cells assessed tumor cell growth at 10^-5 M; how it was run: as §1
[3] = system: OVCAR-5; experiment: Growth inhibition of human OVCAR5 cells assessed tumor cell growth at 10^-5 M; how it was run: as §1
[4] = system: SF-539; experiment: Growth inhibition of human SF539 cells assessed tumor cell growth at 10^-5 M; how it was run: as §1
[5] = system: A498; experiment: Growth inhibition of human A498 cells assessed tumor cell growth at 10^-5 M; how it was run: as §1
[6] = system: NCI/ADR-RES; experiment: Growth inhibition of human NCI/ADR-RES cells assessed tumor cell growth at 10^-5 M; how it was run: as §1
[7] = system: SW-620; experiment: Growth inhibition of human SW620 cells assessed tumor cell growth at 10^-5 M
How it was run: (§2)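 Single-dose screen at 10^-5 M across the 60 human tumor cell line panel, run to NCI standards. The value is the percent growth of each cell line in the presence of compound. Compounds active at this dose moved on to five-concentration testing (10^-4 to 10^-8 M).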

[8] = system: MOLT-4; experiment: Growth inhibition of human MOLT4 cells assessed tumor cell growth at 10^-5 M; how it was run: as §1
[9] = system: TK-10; experiment: Growth inhibition of human TK10 cells assessed tumor cell growth at 10^-5 M; how it was run: as §2
[10] = system: CAKI-1; experiment: Growth inhibition of human Caki1 cells assessed tumor cell growth at 10^-5 M; how it was run: as §1
[11] = system: UACC-257; experiment: Growth inhibition of human UACC257 cells assessed tumor cell growth at 10^-5 M; how it was run: as §2
[12] = system: 786-0; experiment: Growth inhibition of human 786-0 cells assessed tumor cell growth at 10^-5 M; how it was run: as §1
[13] = system: MDA-MB-435; experiment: Growth inhibition of human MDA-MB-435 cells assessed tumor cell growth at 10^-5 M; how it was run: as §1
[14] = system: SF-295; experiment: Growth inhibition of human SF295 cells assessed tumor cell growth at 10^-5 M; how it was run: as §1
[15] = system: MCF7; experiment: Growth inhibition of human MCF7 cells assessed tumor cell growth at 10^-5 M; how it was run: as §1
[16] = system: UO-31; experiment: Growth inhibition of human UO31 cells assessed tumor cell growth at 10^-5 M; how it was run: as §2
[17] = Growth inhibition of human Hs 578T cells assessed tumor cell growth at 10^-5 M; how it was run: as §1
[18] = system: SNB-19; experiment: Growth inhibition of human SNB19 cells assessed tumor cell growth at 10^-5 M; how it was run: as §2
[19] = system: PC-3; experiment: Growth inhibition of human PC3 cells assessed tumor cell growth at 10^-5 M; how it was run: as §1
[20] = system: KM12; experiment: Growth inhibition of human KM12 cells assessed tumor cell growth at 10^-5 M; how it was run: as §1
[21] = system: MDA-MB-231; experiment: Growth inhibition of human MDA-MB-231 cells assessed tumor cell growth at 10^-5 M; how it was run: as §1
[22] = system: U-251; experiment: Growth inhibition of human U251 cells assessed tumor cell growth at 10^-5 M; how it was run: as §2
[23] = system: NCI-H23; experiment: Growth inhibition of human NCI-H23 cells assessed tumor cell growth at 10^-5 M; how it was run: as §1
[24] = system: SK-OV-3; experiment: Growth inhibition of human SKOV3 cells assessed tumor cell growth at 10^-5 M; how it was run: as §1
[25] = system: T47D; experiment: Growth inhibition of human T47D cells assessed tumor cell growth at 10^-5 M; how it was run: as §2
[26] = system: HCC 2998; experiment: Growth inhibition of human HCC2998 cells assessed tumor cell growth at 10^-5 M; how it was run: as §1
[27] = system: A549; experiment: Growth inhibition of human A549 cells assessed tumor cell growth at 10^-5 M; how it was run: as §1
[28] = system: SN12C; experiment: Growth inhibition of human SN12C cells assessed tumor cell growth at 10^-5 M; how it was run: as §1
[29] = system: HCT-15; experiment: Growth inhibition of human HCT15 cells assessed tumor cell growth at 10^-5 M; how it was run: as §1
[30] = system: IGROV-1; experiment: Growth inhibition of human IGROV1 cells assessed tumor cell growth at 10^-5 M; how it was run: as §1
[31] = system: RXF 393; experiment: Growth inhibition of human RXF393 cells assessed tumor cell growth at 10^-5 M; how it was run: as §1
[32] = system: HOP-62; experiment: Growth inhibition of human HOP62 cells assessed tumor cell growth at 10^-5 M; how it was run: as §1
[33] = system: COLO 205; experiment: Growth inhibition of human COLO205 cells assessed tumor cell growth at 10^-5 M; how it was run: as §1
[34] = system: NCI-H322M; experiment: Growth inhibition of human NCI-H322M cells assessed tumor cell growth at 10^-5 M; how it was run: as §1
[35] = system: Malme-3M; experiment: Growth inhibition of human MALME-3M cells assessed tumor cell growth at 10^-5 M; how it was run: as §1
[36] = system: SK-MEL-2; experiment: Growth inhibition of human SK-MEL-2 cells assessed tumor cell growth at 10^-5 M; how it was run: as §1
[37] = system: SK-MEL-5; experiment: Growth inhibition of human SK-MEL-5 cells assessed tumor cell growth at 10^-5 M; how it was run: as §1
[38] = system: OVCAR-3; experiment: Growth inhibition of human OVCAR3 cells assessed tumor cell growth at 10^-5 M; how it was run: as §1
[39] = system: OVCAR-4; experiment: Growth inhibition of human OVCAR4 cells assessed tumor cell growth at 10^-5 M; how it was run: as §1
[40] = system: SNB-75; experiment: Growth inhibition of human SNB75 cells assessed tumor cell growth at 10^-5 M; how it was run: as §2
[41] = system: ACHN; experiment: Growth inhibition of human ACHN cells assessed tumor cell growth at 10^-5 M; how it was run: as §1
[42] = system: LOX IMVI; experiment: Growth inhibition of human LOXIMVI cells assessed tumor cell growth at 10^-5 M; how it was run: as §1
[43] = system: NCI-H522; experiment: Growth inhibition of human NCI-H522 cells assessed tumor cell growth at 10^-5 M; how it was run: as §1
[44] = system: CCRF-CEM; experiment: Growth inhibition of human CCRF-CEM cells assessed tumor cell growth at 10^-5 M; how it was run: as §1
[45] = system: HT-29; experiment: Growth inhibition of human HT-29 cells assessed tumor cell growth at 10^-5 M; how it was run: as §1
[46] = system: UACC-62; experiment: Growth inhibition of human UACC62 cells assessed tumor cell growth at 10^-5 M; how it was run: as §2
[47] = system: HOP-92; experiment: Growth inhibition of human HOP92 cells assessed tumor cell growth at 10^-5 M; how it was run: as §1
[48] = system: HL-60(TB); experiment: Growth inhibition of human HL-60(TB) cells assessed tumor cell growth at 10^-5 M
How it was run: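 HL-60(TB), part of the 60-line panel, tested at a single concentration of 10^-5 M. The read-out is percent tumor cell growth relative to untreated growth.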

[49] = system: SK-MEL-28; experiment: Growth inhibition of human SK-MEL-28 cells assessed tumor cell growth at 10^-5 M; how it was run: as §1
[50] = system: NCI-H226; experiment: Growth inhibition of human NCI-H226 cells assessed tumor cell growth at 10^-5 M; how it was run: as §1
[51] = system: K562; experiment: Growth inhibition of human K562 cells assessed tumor cell growth at 10^-5 M; how it was run: as §1
[52] = system: DU-145; experiment: Growth inhibition of human DU145 cells assessed tumor cell growth at 10^-5 M; how it was run: as §1
[53] = system: HCT-116; experiment: Growth inhibition of human HCT116 cells assessed tumor cell growth at 10^-5 M; how it was run: as §1
[54] = system: NCI-H460; experiment: Growth inhibition of human NCI-H460 cells assessed tumor cell growth at 10^-5 M; how it was run: as §1
[55] = system: OVCAR-8; experiment: Growth inhibition of human OVCAR8 cells assessed tumor cell growth at 10^-5 M; how it was run: as §1
[56] = system: M14; experiment: Growth inhibition of human M14 cells assessed tumor cell growth at 10^-5 M; how it was run: as §1
[57] = system: EKVX; experiment: Growth inhibition of human EKVX cells assessed tumor cell growth at 10^-5 M; how it was run: as §1
[58] = system: BT-549; experiment: Growth inhibition of human BT549 cells assessed tumor cell growth at 10^-5 M; how it was run: as §1
[59] = Growth inhibition of human […] cells assessed tumor cell growth at 10^-5 M; how it was run: as §1

CC1=NN(c2cccc(Cl)c2)C(=O)/C1=C\c1cn(C(=O)c2c(Cl)cccc2Cl)c2ccccc12
Activity [1]: 99.71%
Activity [2]: 98.04%
Activity [3]: 78.09%
Activity [4]: 88.35%
Activity [5]: 102.24%
Activity [6]: 90.21%
Activity [7]: 96.65%
Activity [8]: 78.5%
Activity [9]: 123.88%
Activity [10]: 89.11%
Activity [11]: 88.84%
Activity [12]: 101.2%
Activity [13]: 109.08%
Activity [14]: 96.99%
Activity [15]: 84.58%
Activity [16]: 75.46%
Activity [17]: 93.53%
Activity [18]: 100.95%
Activity [19]: 93.89%
Activity [20]: 100.84%
Activity [21]: 82.49%
Activity [22]: 111.4%
Activity [23]: 78.46%
Activity [24]: 93.9%
Activity [25]: 77.75%
Activity [26]: 87.28%
Activity [27]: 103.17%
Activity [28]: 100.77%
Activity [29]: 102.31%
Activity [30]: 100.26%
Activity [31]: 96.55%
Activity [32]: 92.85%
Activity [33]: 105.8%
Activity [34]: 99.91%
Activity [35]: 100.66%
Activity [36]: 95.14%
Activity [37]: 93.87%
Activity [38]: 105.51%
Activity [39]: 94.88%
Activity [40]: 81.76%
Activity [41]: 90.96%
Activity [42]: 91.86%
Activity [43]: 87.52%
Activity [44]: 107.14%
Activity [45]: 110.62%
Activity [46]: 84.14%
Activity [47]: 75.93%
Activity [48]: 95.11%
Activity [49]: 108.69%
Activity [50]: 97.86%
Activity [51]: 120.99%
Activity [52]: 113.79%
Activity [53]: 93.25%
Activity [54]: 102.74%
Activity [55]: 89.79%
Activity [56]: 88.55%
Activity [57]: 70.54%
Activity [58]: 95.67%

CC1=NN(c2cccc(Cl)c2)C(=O)/C1=C\c1cn(S(=O)(=O)c2ccc(C)cc2)c2ccccc12
Activity [1]: 103.69%
Activity [2]: 118.75%
Activity [3]: 88.09%
Activity [4]: 114%
Activity [5]: 117.06%
Activity [6]: 85.11%
Activity [7]: 98.36%
Activity [8]: 173.14%
Activity [9]: 166.55%
Activity [10]: 87.81%
Activity [11]: 114.55%
Activity [12]: 94.95%
Activity [13]: 105.48%
Activity [14]: 114.23%
Activity [15]: 113.07%
Activity [16]: 78.22%
Activity [17]: 115.57%
Activity [18]: 114.11%
Activity [20]: 109.5%
Activity [21]: 85.37%
Activity [22]: 102.73%
Activity [23]: 83.92%
Activity [24]: 105.37%
Activity [25]: 91.46%
Activity [26]: 88.49%
Activity [27]: 108.98%
Activity [28]: 97.46%
Activity [29]: 105.27%
Activity [31]: 137.02%
Activity [32]: 62.28%
Activity [33]: 142.35%
Activity [59]: 113.1%
Activity [34]: 105.18%
Activity [35]: 114.11%
Activity [36]: 113.68%
Activity [37]: 105.66%
Activity [38]: 110.25%
Activity [39]: 103.09%
Activity [40]: 89.33%
Activity [41]: 97.51%
Activity [42]: 97.36%
Activity [43]: 107.2%
Activity [44]: 134.54%
Activity [45]: 122.1%
Activity [46]: 86.46%
Activity [48]: 114.07%
Activity [49]: 125.16%
Activity [50]: 79.93%
Activity [51]: 138.24%
Activity [52]: 114.18%
Activity [53]: 88.23%
Activity [54]: 119.39%
Activity [55]: 107.68%
Activity [56]: 82.05%
Activity [57]: 97.98%
Activity [58]: 111.59%
